Compound activity from PubChem.
CHOP inh = blocks CHOP induction under ER stress. CHO-K1 CHOP-promoter luciferase, tunicamycin-induced, 15-18 h. inhibition, % at 10 µM. AID 2732. 3.8% of 220,000 active;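 active = compounds that reduced the stress-induced luciferase reporter signal by more than about 70% of percent inhibition, limit read from the data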
L major viab = inhibitors of Leishmania major promastigote growth | inhibition, % at 10 µM | Leishmania major promastigotes, resazurin fluorescence viability | 9% of 200,000 active; in the data active = inhibition above about 50%;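 note: promastigotes grown with compound for 44 hours at 28 °C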
UPR XBP1 act = activators of adaptive arm of unfolded protein response (XBP1); CHO-XBP1 luciferase reporter, IRE1-XBP1 UPR activation, luminescence; percent of tunicamycin response, DMSO as zero; activation, % at 20 µM; 0.33% of 330,000 active; AID 463104;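 active = versus positive control, 20 µM dose yields 30% or more activation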
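Material – CHO cell line with stable XBP1 luciferase reporter · Buffer or medium – F12 plus 10% FBS · Compound – single point, 20 µM final compound, 1% DMSO · Schedule – 16-18 h cell attachment at 37 °C, then 6 h compound exposure · Signal – Steady-Glo luminescence read · Benchmarks – high control tunicamycin 10 µg/mL final, low control DMSO vehicle only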
Dynein cargo inh = blocks dynein driven cargo transport along microtubules. AID 1381. 3617.4 mouse cells, GR-EGFP nuclear translocation imaging; test concentration mostly 20 µM; stimulated with dexamethasone, 1 µM; stronger effect = lower value. 0.47% of 220,000 active. z-score, hits read low;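 active = plate z-score of nuclear minus cytoplasmic receptor signal below a set negative limit, without overly bright fluorescence or cell loss, cut at about -3.5 in these data, passing the limit was not always enough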;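 note: z-score of nuclear minus cytoplasmic ring GR-EGFP intensity difference per well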
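Buffer or medium – tet-free medium with charcoal-stripped serum · Signal – automated 10x imaging of fixed Hoechst-stained cells · Also added – dexamethasone agonist, 1.0 µM final, for 30 min · Incubation – induction 48 h, compound 1 h, agonist 30 min · Read-out – GR-EGFP nuclear translocation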
UPR CHOP act = activators of apoptotic arm of unfolded protein response (CHOP). CHO-CHOP luciferase reporter, UPR activation, luminescence; percent of tunicamycin response over DMSO baseline. activation, % at 10 µM. AID 449763. 0.34% of 330,000 active;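 active = at 10 µM dose, activation of 40% or more, normalized to positive control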
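Assay system: CHO cells with stable CHOP pathway luciferase reporter; Buffer or medium: F12 plus 10% serum; Times: 16-18 h cell attachment, then 6 h compound exposure, 37 °C; Signal: luciferase luminescence; Read-out basis: percent activation relative to tunicamycin control; Control set: tunicamycin high control, DMSO low control.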
T cruzi inh = blocks replication of Trypanosoma cruzi; AID 1885; T. cruzi beta-gal in NIH3T3, luminescence, 90 h; 1.4% of 300,000 active; inhibition, % (test concentration not listed);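 active = mean inhibition across valid replicates above about 55%, limit read from the data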;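 note: signal also drops with host cell toxicity which is not excluded here; higher percent means less beta-gal luminescence so fewer parasites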
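Material: NIH/3T3 host cells with β-galactosidase reporter T. cruzi; Input: 5,000 host fibroblasts per well; Medium: DMEM, 2% fetal bovine serum; Compound: 50 nL DMSO compound solution per well; Schedule: 3 h host attachment, then at least 90 h co-culture; Detection: luminescent β-galactosidase signal after 60 min lysis.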
Numbers stand for hits; n = inactive; x = no result shown. The full list was thinned out, with hits kept by preference.

SMILES | CHOP inh | L major viab | UPR XBP1 act | Dynein cargo inh | UPR CHOP act | T cruzi inh
CCOc1ccccc1CN1CCN(CC2CC2)CC1CCO (configuration not stated) | x | x | n | x | n | n
O=C(NCCCN1CCCC1)c1cc2c(Cl)nc3ccccc3c2s1 | n | 90 | n | n | n | n
CCN1CCN(C(=S)c2ccc(SC)cc2)CC1 | n | 91 | n | n | n | n
Cc1cccc(OCC(O)Cn2c(=N)n(Cc3ccccc3)c3ccccc32)c1 (configuration not stated) | n | x | n | n | n | n
Cn1ncc2c(N3CCN(c4ccccc4F)CC3)ncnc21 | n | n | n | n | n | n
O=C(Nc1cccc(O)c1)c1ccccc1 | n | 62 | n | n | n | n
COc1ccc(N2CCN(C(CNC(=O)c3ccco3)c3cccnc3)CC2)cc1 (configuration not stated) | n | n | n | n | n | n
COc1ccc(N(CC(=O)Nc2ccc(S(=O)(=O)N3CCOCC3)cc2)S(=O)(=O)c2ccccc2)cc1 | n | 58.2 | n | n | n | x
CC1(C)CC(NC(=O)c2sc3cc(Cl)ccc3c2Cl)CC(C)(C)N1 | n | 101 | n | n | n | n
NS(=O)(=O)c1ccc(CCNC(=O)CCCOc2ccccc2)cc1 | n | n | n | n | n | n
COCCNc1nnc(SCC(=O)NNC(=O)c2ccc([N+](=O)[O-])cc2)s1 | x | x | n | x | n | n
CCOC(=O)C1=C(C)NC(=S)NC1c1ccc(OCC(=O)N2CCCCCC2)c(OC)c1 (configuration not stated) | x | x | n | x | n | n
COc1ccc2c3c(cccc13)N(C)N=C2C | n | 100 | n | n | n | n
Oc1ccc2ccccc2c1CN1CCN(c2ccccc2)CC1 | n | n | n | n | n | n
CCOc1ccc(-n2c(=O)c3ccccc3c3ccccc3c2=O)cc1 | n | x | n | n | n | n
O=C(NCCCN1CCOCC1)c1csc2c1CCCC2 | n | 85 | n | n | n | n
CCOC(=O)C1CCN(S(=O)(=O)c2ccc3c4c(cccc24)C(=O)N3CC)CC1 | x | x | n | x | n | x
CCCCC[n+]1ccn(-c2nc3ccccc3nc2[N-]S(=O)(=O)c2ccc(C)cc2)c1 | n | 100 | n | n | n | n
CN(C)CCNC(=O)c1coc(=O)c(Br)c1 | n | n | n | n | n | n
Oc1ccccc1CNc1ccc(OC(F)(F)F)cc1 | n | n | n | n | n | n
CCOC(=O)c1sc2nc(N3CCOCC3)c3c(c2c1N)CCCC3 | n | n | n | n | n | n
Cc1cccc(C)c1NC1=NC(=S)N(c2ccccc2)C12CCOC(C)(C)C2 (configuration not stated) | n | n | n | n | n | n
CCN1CCN(CCCNC(=O)c2cc3cc4ccc(OC)cc4nc3o2)CC1 | x | 100.2 | n | n | n | n
c1ccc(CN2CCCC3(CCCN(Cc4nc(CC5CC5)no4)C3)C2)cc1 (configuration not stated) | n | n | n | n | n | n
CC(Oc1ccccc1F)C(=O)Nc1ccc2ccccc2c1 (configuration not stated) | 88 | n | n | n | n | n
SMILES | CHOP inh | L major viab | UPR XBP1 act | Dynein cargo inh | UPR CHOP act | T cruzi inh
O=C(CSc1nc(=O)n2ccccc2n1)NCc1ccccc1 | x | x | n | x | n | n
CCC(=O)N1c2ccccc2NC2=C(C(=O)CC(C)(C)C2)C1c1ccc(O)c(OC)c1 (configuration not stated) | x | x | n | x | n | n
Cc1ccc(S(=O)(=O)Nc2ccc(-c3cn4ccc(C)cc4n3)cc2)cc1 | n | n | n | n | n | n
O=C(Cn1c(=O)cnc2ccccc21)NC1CCC(O)CC1 (configuration not stated) | x | x | n | x | n | n
CNC(=S)N1CCN(C(=O)c2ccco2)CC1 | n | 75.1 | n | n | n | n
CCN=c1scc(C)n1/N=C/c1cc(Br)c(O)c(Br)c1 | n | n | n | n | n | n
CC(C)Nc1nc(Oc2ccc(Cl)cc2)cc(C(F)(F)F)n1 | 74 | n | n | n | n | n
Cc1ccc(C(C)C)c(Oc2cnccn2)c1 | x | x | n | x | n | n
C=CCOc1ccccc1CN1CCSCC1 | n | 98 | n | n | n | n
Cc1cccnc1NC(=O)c1ccc(Cl)c(S(=O)(=O)N2CCCCC2)c1 | x | x | n | x | n | n
COc1cccc(/C=N/Nc2ncnc3c2[nH]c2ccc(C)cc23)c1OC | n | x | n | n | n | n
CCCC(c1nnnn1C(C)(C)CC)N(Cc1ccco1)Cc1cc2ccc(OC)cc2[nH]c1=O (configuration not stated) | 90.6 | n | x | n | x | n
CSCCC(NS(=O)(=O)c1ccc(Cl)cc1)C(=O)O (configuration not stated) | n | n | n | n | n | n
C/C(=N\Nc1nc(N2CCCCCC2)nc(N2CCCCCC2)n1)c1ccccc1 | n | 51 | n | n | n | n
CCOC(=O)C1(CCOc2ccccc2)CCN(Cc2ccc(OCCO)cc2)CC1 | x | x | n | x | n | n
CCOc1ccc(C(=O)NC2CC(=O)N(c3ccc4c(c3)OCCO4)C2)cc1 (configuration not stated) | x | x | n | x | n | n
CC(=O)N1CCN(C(=O)c2ccco2)CC1 | x | x | n | x | n | n
O=C(CSc1nc2ccccc2[nH]1)NCc1ccco1 | n | n | n | n | n | n
CCc1cccc(CN2CCC(CNC(=O)Nc3ccc(Cl)cc3)CC2)c1 | n | n | n | n | n | 57
CCOC(=O)[C@H]1[C@H]2COc3cc(OC)ccc3[C@@H]2N2C(=O)c3cc(OC)c(OC)cc3NC(=O)[C@@]12C | x | x | n | x | n | x
CC1(C)Cc2nc(NC3CCCCC3)c(C#N)cc2CO1 | n | n | n | n | n | n
O=C(N/N=C/c1cccc([N+](=O)[O-])c1)c1cc2ccccc2o1 | 95.2 | n | n | n | n | n
COc1ccc(C(=O)NCCCn2cccn2)cc1OC1CCN(C(C)=O)CC1 | x | x | n | x | n | n
CCOc1ccc(NC(=S)N(CCc2c(C)[nH]c3ccccc23)Cc2cccnc2)cc1 | n | 100 | n | n | n | n
Cc1ccc(NS(=O)(=O)c2ccc(NC(=O)CN(c3cc([N+](=O)[O-])ccc3C)S(C)(=O)=O)cc2)c(C)c1 | n | n | n | n | n | n
N#CC1=C(N)N(c2ccccc2)C2=C(C(=O)CCC2)C1c1ccsc1 (configuration not stated) | n | 55 | n | n | n | n
O=C(CN(c1ccccc1)S(=O)(=O)c1ccccc1)NCCSc1ccccn1 | n | n | n | n | n | n
CCc1nc(Nc2ccccc2)c2oc3ccccc3c2n1 | 72 | n | n | n | n | n
Cc1ccc(C)c(NS(=O)(=O)c2cc(C(=O)NCc3ccccn3)ccc2C)c1 | x | x | n | x | n | n
